ChEMBL document CHEMBL1156129, “Synthesis, structure-activity relationships, and characterization of novel nonsteroidal and selective androgen receptor modulators” (J Med Chem, 2009)

Tests used:
[1] = Plasma concentration in Sprague-Dawley rat at 10 mg/kg, po after 30 mins; assay type: ADME, organism-based; design: dose 10 mg/kg, route oral
[2] = Half life in Beagle dog at 1 mg/kg, iv; assay type: ADME, organism-based, Canis lupus familiaris; design: dose 1 mg/kg, route intravenous; conditions: in vivo
[3] = AUC (8 hrs) in Sprague-Dawley rat at 1 mg/kg, iv; assay type: ADME, organism-based; design: time < 8 hr, dose 1 mg/kg, route intravenous; conditions: plasma
[4] = Plasma concentration in Beagle dog at 10 mg/kg, po after 8 hrs; assay type: ADME, organism-based, Canis lupus familiaris; design: dose 10 mg/kg, route oral
[5] = system: Liver microsomes; test: Metabolic stability in rat liver microsomes assessed as intrinsic clearance; assay type: ADME, Microsome
[6] = Plasma concentration in Beagle dog at 1 mg/kg, iv after 2 hrs; assay type: ADME, organism-based, Canis lupus familiaris; design: dose 1 mg/kg, route intravenous
[7] = Plasma concentration in Sprague-Dawley rat at 10 mg/kg, po after 60 mins; assay type: ADME, organism-based; design: dose 10 mg/kg, route oral
[8] = Plasma concentration in Beagle dog at 1 mg/kg, iv after 0.25 hrs; assay type: ADME, organism-based, Canis lupus familiaris; design: dose 1 mg/kg, route intravenous
[9] = Plasma concentration in Beagle dog at 1 mg/kg, iv after 0.5 hrs; assay type: ADME, organism-based, Canis lupus familiaris; design: dose 1 mg/kg, route intravenous
[10] = Plasma concentration in Sprague-Dawley rat at 1 mg/kg, iv after 10 mins; assay type: ADME, organism-based; design: dose 1 mg/kg, route intravenous
[11] = Agonist activity at androgen receptor LBD T877A mutant in mouse NIH3T3 cells transiently transfected with beta-galactosidase reporter gene assessed as cellular transformation by R-SAT assay; assay type: functional, cell-based
Outline: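 AR expression vector transiently co-transfected (Polyfect) with β-galactosidase and coactivators SRC1, DRIP205 and GRIP1 into NIH-3T3 fibroblasts at 60-70% confluency. ONPG substrate added, absorbance read at 420 nm. EC50 from a hyperbolic fit. Mean ± SEM of three or more independent experiments.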

[12] = Plasma concentration in Beagle dog at 1 mg/kg, iv after 6 hrs; assay type: ADME, organism-based, Canis lupus familiaris; design: dose 1 mg/kg, route intravenous
[13] = Volume of distribution at steady state in Sprague-Dawley rat at 1 mg/kg, iv; assay type: ADME, organism-based; design: dose 1 mg/kg, route intravenous; conditions: in vivo, read-out: Vdss
[14] = Plasma concentration in Sprague-Dawley rat at 1 mg/kg, iv after 60 mins; assay type: ADME, organism-based; design: dose 1 mg/kg, route intravenous
[15] = Plasma concentration in Sprague-Dawley rat at 10 mg/kg, po after 240 mins; assay type: ADME, organism-based; design: dose 10 mg/kg, route oral
[16] = Plasma concentration in Beagle dog at 1 mg/kg, iv after 8 hrs; assay type: ADME, organism-based, Canis lupus familiaris; design: dose 1 mg/kg, route intravenous
[17] = Plasma concentration in Sprague-Dawley rat at 1 mg/kg, iv after 240 mins; assay type: ADME, organism-based; design: dose 1 mg/kg, route intravenous
[18] = Clearance in Sprague-Dawley rat at 1 mg/kg, iv; assay type: ADME, organism-based; design: dose 1 mg/kg, route intravenous; conditions: in vivo
[19] = Plasma concentration in Beagle dog at 10 mg/kg, po after 4 hrs; assay type: ADME, organism-based, Canis lupus familiaris; design: dose 10 mg/kg, route oral
[20] = system: Rattus norvegicus; test: Androgenic effect in castrated rat prostate assessed as reversal at 0.3 to 3 mg/kg/day sc using osmotic pump after 14 days; assay type: functional, Prostate gland; conditions: route subcutaneous
Outline: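 Orchiectomized male rats received compound by subcutaneous osmotic pump for 14 days at 0.1-3 (mg/kg)/day. […] Levator ani and ventral prostate were weighed after 2 weeks and compared with sham-operated vehicle-treated controls, expressed as reversal of ORX-induced atrophy.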

[21] = Plasma concentration in Beagle dog at 1 mg/kg, iv after 4 hrs; assay type: ADME, organism-based, Canis lupus familiaris; design: dose 1 mg/kg, route intravenous
[22] = Metabolic stability in human hepatocyte assessed as half life; assay type: ADME, cell-based, Liver; conditions: hepatocytes
[23] = Plasma concentration in Sprague-Dawley rat at 1 mg/kg, iv after 30 mins; assay type: ADME, organism-based; design: dose 1 mg/kg, route intravenous
[24] = Plasma concentration in Beagle dog at 1 mg/kg, iv after 24 hrs; assay type: ADME, organism-based, Canis lupus familiaris; design: dose 1 mg/kg, route intravenous
[25] = Oral bioavailability in Sprague-Dawley rat at 10 mg/kg, po; assay type: ADME, organism-based; conditions: in vivo
[26] = Plasma concentration in Sprague-Dawley rat at 1 mg/kg, iv after 120 mins; assay type: ADME, organism-based; design: dose 1 mg/kg, route intravenous
[27] = Oral bioavailability in Beagle […] at 10 mg/kg, po; assay type: ADME, organism-based, Canis lupus familiaris; conditions: in vivo
[28] = Plasma concentration in Beagle dog at 10 mg/kg, po after 0.25 hrs; assay type: ADME, organism-based, Canis lupus familiaris; design: dose 10 mg/kg, route oral
[29] = Plasma concentration in Beagle dog at 10 mg/kg, po after 1 hrs; assay type: ADME, organism-based, Canis lupus familiaris; design: dose 10 mg/kg, route oral
[30] = system: Liver microsomes; test: Metabolic stability in human liver microsomes assessed as intrinsic clearance; assay type: ADME, Microsome
[31] = Cmax in Beagle dog at 1 mg/kg, iv; assay type: ADME, organism-based, Canis lupus familiaris; design: dose 1 mg/kg, route intravenous; conditions: in vivo
[32] = Plasma concentration in Sprague-Dawley rat at 10 mg/kg, po after 120 mins; assay type: ADME, organism-based; design: dose 10 mg/kg, route oral
[33] = Oral bioavailability in dog; assay type: ADME, organism-based, Canis lupus familiaris; conditions: in vivo
[34] = Plasma concentration in Sprague-Dawley rat at 10 mg/kg, po after 480 mins; assay type: ADME, organism-based; design: dose 10 mg/kg, route oral
[35] = Clearance in Beagle dog at 1 mg/kg, iv; assay type: ADME, organism-based, Canis lupus familiaris; design: dose 1 mg/kg, route intravenous; conditions: in vivo
[36] = Cmax in Sprague-Dawley rat at 10 mg/kg, po; assay type: ADME, organism-based; design: dose 10 mg/kg, route oral; conditions: in vivo
[37] = Volume of distribution at steady state in Beagle dog at 1 mg/kg, iv; assay type: ADME, organism-based, Canis lupus familiaris; design: dose 1 mg/kg, route intravenous; conditions: in vivo, read-out: Vdss
[38] = Plasma concentration in Beagle dog at 10 mg/kg, po after 0.5 hrs; assay type: ADME, organism-based, Canis lupus familiaris; design: dose 10 mg/kg, route oral
[39] = Binding affinity to androgen receptor LBD T877A mutant in hamster DDT cells by scintillation counting; assay type: cell-based, Cricetinae
[40] = Plasma concentration in Beagle dog at 10 mg/kg, po after 24 hrs; assay type: ADME, organism-based, Canis lupus familiaris; design: dose 10 mg/kg, route oral

SMILES: Cc1c(N2[C@@H]3CC[C@H]2C[C@@](C)(O)C3)ccc(C#N)c1Cl
- concentration at 0.5 h [1]: 314 ng/mL
- half-life [2]: 126 min
- AUC at 8 h [3]: 631 ng·h/mL
- concentration at 8 h [4]: 60.6 ng/mL
- CL [5]: 72 uL/ml.millig
- concentration at 2 h [6]: 49.5 ng/mL
- concentration at 1 h [7]: 263 ng/mL
- concentration at 0.25 h [8]: 231 ng/mL
- concentration at 0.5 h [9]: 190 ng/mL
- concentration at 10 min [10]: 447 ng/mL
- EC50 [11]: 0.398 nM
- concentration at 6 h [12]: 9.5 ng/mL
- Vd [13]: 3.91 L/kg
- concentration at 1 h [14]: 137 ng/mL
- concentration at 4 h [15]: 353 ng/mL
- concentration at 8 h [16]: 5.5 ng/mL
- concentration at 4 h [17]: 45.4 ng/mL
- clearance [18]: 24.4 mL/min/kg
- concentration at 4 h [19]: 159 ng/mL
- Activity [20]: 21%
- concentration at 4 h [21]: 18.5 ng/mL
- half-life [22]: 300 min
- concentration at 0.5 h [23]: 234 ng/mL
- concentration at 24 h [24]: 0.3 ng/mL
- bioavailability [25]: 38%
- concentration at 2 h [26]: 74.3 ng/mL
- bioavailability [27]: 56%
- concentration at 0.25 h [28]: 835 ng/mL
- concentration at 1 h [29]: 408 ng/mL
- CL [30]: 28 uL/ml.millig
- Cmax [31]: 357 ng/mL
- concentration at 2 h [32]: 238 ng/mL
- bioavailability [33]: 56%
- concentration at 8 h [34]: 253 ng/mL
- clearance [35]: 42 mL/min/kg
- Cmax [36]: 421 ng/mL
- Vd [37]: 6.1 L/kg
- concentration at 0.5 h [38]: 592 ng/mL
- pKi [39]: 5.5
- concentration at 24 h [40]: 3.2 ng/mL
